Assay type in all cases: cell-based
For data set [1], the target named is T1, Interleukin-5 receptor subunit alpha (Mus musculus) (UniProt P21183).
T1 sequence (whole entry): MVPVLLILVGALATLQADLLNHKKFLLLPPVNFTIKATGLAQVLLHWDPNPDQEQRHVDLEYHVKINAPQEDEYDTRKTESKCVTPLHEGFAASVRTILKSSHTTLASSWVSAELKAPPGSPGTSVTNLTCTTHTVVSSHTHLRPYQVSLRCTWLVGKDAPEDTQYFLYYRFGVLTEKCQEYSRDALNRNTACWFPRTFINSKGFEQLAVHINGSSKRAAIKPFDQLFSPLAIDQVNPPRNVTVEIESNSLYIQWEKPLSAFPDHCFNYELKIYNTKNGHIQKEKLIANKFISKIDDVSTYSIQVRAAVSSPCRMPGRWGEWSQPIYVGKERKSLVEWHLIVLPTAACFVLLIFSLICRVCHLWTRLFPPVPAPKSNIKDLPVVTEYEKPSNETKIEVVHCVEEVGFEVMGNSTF
Briefly: Inhibition of IL-5 receptor in mouse pro-B Y16 cells assessed as decrease in mIL-5 dependent cell proliferation at 30 uM after 48 hrs in presence of 3 units/ml mIL-5 by WST-1 assay relative to control. In outline: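 Y16 murine early B-cell line was maintained in RPMI-1640 with 8% FBS and 3 units/mL mIL-5. Cells were washed twice in Hanks', resuspended without IL-5 (viability >95%), and plated at 1 × 10⁴ cells per well. A 3 units/mL mIL-5 solution and sample were added. Control wells received medium in place of sample; blank wells received medium in place of mIL-5. After 48 h at 37 °C, WST-1 was added for 2–4 h and A450 was read.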

For data set [2], the target named is T1, Interleukin-5 receptor subunit alpha (Mus musculus). Description: Inhibition of IL-5 receptor in mouse pro-B Y16 cells assessed as decrease in mIL-5 dependent cell proliferation at 50 uM after 48 hrs in presence of 3 units/ml mIL-5 by WST-1 assay relative to control. (In general: Tetrazolium assays rely on reduction of a dye to a coloured formazan, in cell work by metabolically active cells.)

The nature of data set [3]: Cytotoxicity against human HCC1395BL cells assessed as inhibition of cell viability at 30 uM measured after 48 hrs by MTT assay. Particulars: read-out: INH. In outline:
(§1)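 HCC1395 BL or NCI-BL1184 normal B lymphoblasts were cultured in RPMI-1640 or IMDM with 10% FBS at 37 °C and 5% CO₂, with serum but no IL-5. Cells were exposed to compound for 48 h, then to 0.5 mg/mL MTT for a further 3 h. Values are the mean ± SD of three independent measurements.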

Data set [4] is described as follows: Cytotoxicity against human NCI-BL1184 cells assessed as inhibition of cell viability at 30 uM measured after 48 hrs by MTT assay. Conditions: read-out: INH. In outline:
as §1

The structures appear in SMILES notation.

In the case of `CN(CCO)Cc1nc2c(OCC3CCCCC3)cccc2[nH]1`, in data set [1], the inhibition (as a rule, the share of the control response that was lost under treatment) turned out to be 42%.

Consider `CCCN(CCO)Cc1nc2c(OCC3CCCCC3)cccc2[nH]1`, for which the inhibition in data set [1] is 63%.

Consider `COc1ccc(CNCc2nc3c(OCC4CCCCC4)cccc3[nH]2)cc1`, for which the inhibition in data set [1] came to 43.3%.

As to `OCCCNCc1nc2c(OCC3CCCCC3)cccc2[nH]1`, in data set [1], the inhibition came out at 52.7%.

For `OCCN(Cc1ccccc1)Cc1nc2c(OCC3CCCCC3)cccc2[nH]1`, in data set [1], the inhibition was 62.3%.

With `COc1ccc(CN(CCO)Cc2nc3c(OCC4CCCCC4)cccc3[nH]2)cc1`, the inhibition in data set [1] is 73.3%.

`CCCC1O[C@@H]2C[C@H]3[C@@H]4CCC5=CC(=O)C=C[C@]5(C)[C@H]4[C@@H](O)C[C@]3(C)[C@]2(C(=O)CO)O1` (stereo partly specified): the inhibition in data set [2] was 70.2%.

On to `OCCN(Cc1ccncc1)Cc1nc2c(OCC3CCCCC3)cccc2[nH]1`, for which the inhibition in data set [1] was 43.3%.

With `CCC(CO)NCc1nc2c(OCC3CCCCC3)cccc2[nH]1` (stereo unspecified), the inhibition in data set [1] amounted to 94.3%. In addition, the values for the cytotoxicity at 48 h, 30 µM in data set [3] and in data set [4] were 7.5% and 10.2%, respectively.

In the case of `CCN(CCO)Cc1nc2c(OCC3CCCCC3)cccc2[nH]1`, the inhibition in data set [1] was determined as 34.7%.

Consider `COc1ccc(NCc2nc3c(OCC4CCCCC4)cccc3[nH]2)cc1`, for which the inhibition in data set [1] turned out to be 20.3%.

On to `CC(C)N(CCO)Cc1nc2c(OCC3CCCCC3)cccc2[nH]1`, for which, in data set [1], the inhibition came to 10%.

`OCCN(Cc1nc2c(OCC3CCCCC3)cccc2[nH]1)CC1CCCCC1`: in data set [1], the inhibition was determined as 76.7%.

Regarding `OCC(CC1CCCCC1)NCc1nc2c(OCC3CCCCC3)cccc2[nH]1` (stereo unspecified), in data set [1], the inhibition came out at 94.7%. Also, the figures for the cytotoxicity at 48 h, 30 µM in data set [3] and in data set [4] were 12.5% and 9.8%, respectively.

On to `OCCC(NCc1nc2c(OCC3CCCCC3)cccc2[nH]1)c1ccccc1` (stereo unspecified), for which the inhibition in data set [1] is 64.7%.

In the case of `OCCNCc1nc2c(OCC3CCCCC3)cccc2[nH]1`, the inhibition in data set [1] amounted to 63.3%.

`CC(C)(CO)NCc1nc2c(OCC3CCCCC3)cccc2[nH]1`: the inhibition in data set [1] came to 54.7%.

As to `OCCN(Cc1ccc(Cl)cc1)Cc1nc2c(OCC3CCCCC3)cccc2[nH]1`, the inhibition in data set [1] came out at 96%.

`O=c1c(-c2ccc(O[C@@H]3O[C@H](CO)[C@@H](O)[C@H](O)[C@H]3O)cc2)coc2cc(O)cc(O)c12`: the inhibition in data set [2] stood at 79.1%.

`OCCN(Cc1nc2c(OCC3CCCCC3)cccc2[nH]1)C1CCCCC1`: the inhibition in data set [1] turned out to be 24%.

`CCCC(CO)NCc1nc2c(OCC3CCCCC3)cccc2[nH]1` (stereo unspecified): in data set [1], the inhibition amounted to 73.3%.

With `OCC(Cc1ccccc1)NCc1nc2c(OCC3CCCCC3)cccc2[nH]1` (stereo unspecified), the inhibition in data set [1] is 81%.

On to `OCCCCCNCc1nc2c(OCC3CCCCC3)cccc2[nH]1`, for which, in data set [1], the inhibition came to 23.7%.

Regarding `OCCCCNCc1nc2c(OCC3CCCCC3)cccc2[nH]1`, the inhibition in data set [1] is 44.3%.

With `OCC(NCc1nc2c(OCC3CCCCC3)cccc2[nH]1)c1ccccc1` (stereo unspecified), the inhibition in data set [1] is 77.7%.

As for `c1ccc(CNCc2nc3c(OCC4CCCCC4)cccc3[nH]2)cc1`, in data set [1], the inhibition stood at 49.3%.

For the molecule `c1ccc(NCc2nc3c(OCC4CCCCC4)cccc3[nH]2)cc1`, the inhibition in data set [1] worked out at 25%.

The values above are taken from ChEMBL document CHEMBL4364327, “Discovery of benzimidazole analogs as a novel interleukin-5 inhibitors” (Eur J Med Chem, 2019).
